These results are taken from paper PMC6919324 (European journal of pharmaceutics and biopharmaceutics : …, 2019).

SMILES strings stand for the structures.

Data set [1] deals with T1, P-gp (Homo sapiens, UniProt P08183). In words: Caco-2 transwell basolateral to apical transport of P-gp substrates. Type of data set: in vitro ADME.
Data set [2] concerns the target T1, P-gp. In words: Biosimilar mucus transport study of R123 in Caco-2 transwells. Type of data set: in vitro ADME. Background: Caco-2 cells form a polarised layer with tight junctions and transporters.
For data set [3], the target named is P-gp (Mus musculus, UniProt P21447). In words: Ex vivo mouse jejunum intestinal sac, mucosal to serosal R123 transport. Type of data set: in vitro ADME, BALB/c mice. Conditions: BALB/c, with microdevices, 3000 microdevices/cm^2. In short, it runs like this: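 Intestinal sacs from three BALB/c mice aged 18–20 weeks, with one end tied off, were incubated in media at 37°C. Over time the serosal-side solution was removed and replaced with fresh media. Fluorescence of the removed solution was read at excitation 495 nm and emission 560 nm.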
Chain of P-gp (Mus musculus, UniProt P21447) (P21447 whole entry): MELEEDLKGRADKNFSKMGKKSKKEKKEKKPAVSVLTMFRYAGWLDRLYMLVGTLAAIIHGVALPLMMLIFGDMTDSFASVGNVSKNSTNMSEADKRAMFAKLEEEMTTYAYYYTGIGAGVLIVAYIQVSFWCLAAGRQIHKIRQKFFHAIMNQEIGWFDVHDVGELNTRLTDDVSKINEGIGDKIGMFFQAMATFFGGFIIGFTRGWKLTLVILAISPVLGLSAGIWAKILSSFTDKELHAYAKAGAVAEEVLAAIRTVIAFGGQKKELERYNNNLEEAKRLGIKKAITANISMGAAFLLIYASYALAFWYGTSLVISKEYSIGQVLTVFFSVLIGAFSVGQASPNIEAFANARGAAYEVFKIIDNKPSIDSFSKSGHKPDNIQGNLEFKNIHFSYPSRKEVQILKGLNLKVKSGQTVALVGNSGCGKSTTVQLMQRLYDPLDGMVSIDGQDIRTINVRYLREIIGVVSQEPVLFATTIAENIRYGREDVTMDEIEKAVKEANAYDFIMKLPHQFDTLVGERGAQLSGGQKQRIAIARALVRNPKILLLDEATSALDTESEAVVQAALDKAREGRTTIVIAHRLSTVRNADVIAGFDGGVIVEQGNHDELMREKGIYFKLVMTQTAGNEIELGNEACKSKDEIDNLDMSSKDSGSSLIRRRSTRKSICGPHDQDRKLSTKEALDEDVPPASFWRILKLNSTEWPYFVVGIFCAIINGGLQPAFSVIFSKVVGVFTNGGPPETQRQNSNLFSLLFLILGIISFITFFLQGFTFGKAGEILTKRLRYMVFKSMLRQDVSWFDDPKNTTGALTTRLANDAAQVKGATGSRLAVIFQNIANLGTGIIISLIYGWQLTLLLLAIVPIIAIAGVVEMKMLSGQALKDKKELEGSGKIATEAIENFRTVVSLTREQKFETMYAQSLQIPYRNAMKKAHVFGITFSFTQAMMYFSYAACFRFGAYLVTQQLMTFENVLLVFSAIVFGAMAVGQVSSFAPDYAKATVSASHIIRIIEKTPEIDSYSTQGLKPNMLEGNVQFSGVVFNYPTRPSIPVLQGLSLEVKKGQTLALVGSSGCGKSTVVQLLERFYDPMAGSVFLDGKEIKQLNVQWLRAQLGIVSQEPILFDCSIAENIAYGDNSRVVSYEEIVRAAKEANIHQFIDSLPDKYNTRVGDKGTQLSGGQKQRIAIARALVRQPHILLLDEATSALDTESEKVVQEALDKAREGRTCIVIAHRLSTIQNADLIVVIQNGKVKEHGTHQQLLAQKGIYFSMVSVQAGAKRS

T1 sequence (P08183 whole entry): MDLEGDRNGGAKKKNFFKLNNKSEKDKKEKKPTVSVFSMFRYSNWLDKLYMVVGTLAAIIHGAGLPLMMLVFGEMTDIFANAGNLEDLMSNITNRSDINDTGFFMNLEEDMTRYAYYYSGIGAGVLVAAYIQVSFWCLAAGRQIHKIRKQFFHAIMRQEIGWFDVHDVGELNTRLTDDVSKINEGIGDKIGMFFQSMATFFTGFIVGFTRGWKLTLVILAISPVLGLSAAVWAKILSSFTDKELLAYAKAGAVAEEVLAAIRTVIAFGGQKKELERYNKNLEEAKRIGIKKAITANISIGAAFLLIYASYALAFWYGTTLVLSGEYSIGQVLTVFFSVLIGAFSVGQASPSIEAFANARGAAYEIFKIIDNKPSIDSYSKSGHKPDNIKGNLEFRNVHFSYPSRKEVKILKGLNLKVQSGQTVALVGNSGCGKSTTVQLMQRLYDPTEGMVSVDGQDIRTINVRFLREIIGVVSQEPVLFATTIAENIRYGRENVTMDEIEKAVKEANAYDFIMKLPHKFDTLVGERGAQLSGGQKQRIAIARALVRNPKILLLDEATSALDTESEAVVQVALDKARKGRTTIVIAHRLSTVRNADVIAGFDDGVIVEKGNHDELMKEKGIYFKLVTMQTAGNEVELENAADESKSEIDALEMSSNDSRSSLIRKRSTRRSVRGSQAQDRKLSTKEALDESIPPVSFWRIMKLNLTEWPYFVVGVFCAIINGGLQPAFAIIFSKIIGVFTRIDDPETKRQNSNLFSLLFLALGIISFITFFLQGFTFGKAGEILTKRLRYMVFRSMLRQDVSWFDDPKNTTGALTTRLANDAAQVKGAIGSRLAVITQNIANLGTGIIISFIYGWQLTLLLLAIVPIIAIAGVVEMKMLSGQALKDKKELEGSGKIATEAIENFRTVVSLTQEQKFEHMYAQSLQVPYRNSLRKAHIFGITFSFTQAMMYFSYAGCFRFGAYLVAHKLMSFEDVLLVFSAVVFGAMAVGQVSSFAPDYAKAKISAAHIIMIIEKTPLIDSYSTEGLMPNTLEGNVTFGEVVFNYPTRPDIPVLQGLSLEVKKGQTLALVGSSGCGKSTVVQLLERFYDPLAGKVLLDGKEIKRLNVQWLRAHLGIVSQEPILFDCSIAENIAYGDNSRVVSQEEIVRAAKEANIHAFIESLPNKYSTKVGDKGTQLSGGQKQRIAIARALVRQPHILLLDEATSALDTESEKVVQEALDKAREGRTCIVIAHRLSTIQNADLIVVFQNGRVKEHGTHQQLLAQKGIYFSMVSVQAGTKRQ

On to `COc1cccc2c1C(=O)c1c(O)c3c(c(O)c1C2=O)C[C@@](O)(C(=O)CO)C[C@@H]3O[C@H]1C[C@H](N)[C@H](O)[C@H](C)O1` [Doxorubicin, doxorubicin], for which the Papp B→A (in general, the apparent permeability from the basolateral to the apical side of a cell layer) on P-gp [1] is 1.9 ± 0.35 ×10⁻⁶ cm/s.
Compound `COC(=O)c1ccccc1-c1c2ccc(=N)cc-2oc2cc(N)ccc12` [R123, rhodamine 123] registered a Papp B→A on P-gp [1] of 8.03 ± 3.5 ×10⁻⁶ cm/s. The compound further displayed an apparent permeability from basolateral to apical (Papp B→A) at 5 µM at P-gp [2] of 9.25 ± 3.8 ×10⁻⁶ cm/s. Moreover, the Papp – broadly, the rate of passage across a membrane or cell layer, normalised by area and donor concentration – at 5 µM at P-gp [3] is 0.35 ×10⁻⁶ cm/s.
